# Source: PubChem BioAssay (several laboratories)
# Calb FLC: C. albicans growth inhibition with fluconazole, primary screen, CaCi-2 strain, Alamar Blue fluorescence. growth inhibition, % (no concentration beside the values). C. albicans CaCi-2 (fluconazole-resistant clinical isolate) + fluconazole, 48 h. 300,000 tested, 0.57% active. AID 1979, 2009;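 active = growth inhibition above about 58% in most replicates, limit read from the data, passing the limit was not always enough; inconclusive = exactly half the replicates above a set limit; inactive = most replicates below a set limit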;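 also: all wells also contain fluconazole at 8 µg/ml as a sub-toxic cotreatment; 0% = median of DMSO wells and 100% = median of geldanamycin control wells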
# CSC inhib: cancer stem cell viability inhibitors, primary screen, luminescence; cancer stem cell-like cells viability; inhibition, % at 7.5 µM; 300,000 tested, 1.1% active; AID 2717, 2010; in the data active = inhibition above about 75%; inconclusive = no clear call, values can overlap the other calls; tested in HMLE shEcad cells
# Mdm2 MdmX PPI: inhibitors of human Mdm2-MdmX association, primary screen, cell-based, luminescence, split luciferase, SaOS-2, uHTS | AID 485346, 2010 | 330,000 tested, 3% active | SaOS-2 split-luciferase Mdm2/MdmX complementation | inhibition, % at 8 µM;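 active = inhibition of at least 50% at 8 µM in the primary screen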
# Target sequence (O15151 whole entry, looked up): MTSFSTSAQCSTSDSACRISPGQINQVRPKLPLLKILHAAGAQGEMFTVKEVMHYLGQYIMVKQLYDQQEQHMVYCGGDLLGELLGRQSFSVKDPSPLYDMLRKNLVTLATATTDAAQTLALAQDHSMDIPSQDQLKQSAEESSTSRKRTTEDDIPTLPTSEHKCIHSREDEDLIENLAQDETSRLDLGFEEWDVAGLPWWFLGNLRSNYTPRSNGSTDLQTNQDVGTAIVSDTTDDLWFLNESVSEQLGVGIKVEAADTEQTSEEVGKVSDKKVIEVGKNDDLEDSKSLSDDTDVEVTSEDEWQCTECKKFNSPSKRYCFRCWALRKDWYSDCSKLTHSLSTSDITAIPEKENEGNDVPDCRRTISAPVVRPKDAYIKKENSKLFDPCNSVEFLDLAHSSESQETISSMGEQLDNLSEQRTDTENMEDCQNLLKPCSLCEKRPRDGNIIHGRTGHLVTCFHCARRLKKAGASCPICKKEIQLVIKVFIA
# Target sequence (Q00987 whole entry, looked up): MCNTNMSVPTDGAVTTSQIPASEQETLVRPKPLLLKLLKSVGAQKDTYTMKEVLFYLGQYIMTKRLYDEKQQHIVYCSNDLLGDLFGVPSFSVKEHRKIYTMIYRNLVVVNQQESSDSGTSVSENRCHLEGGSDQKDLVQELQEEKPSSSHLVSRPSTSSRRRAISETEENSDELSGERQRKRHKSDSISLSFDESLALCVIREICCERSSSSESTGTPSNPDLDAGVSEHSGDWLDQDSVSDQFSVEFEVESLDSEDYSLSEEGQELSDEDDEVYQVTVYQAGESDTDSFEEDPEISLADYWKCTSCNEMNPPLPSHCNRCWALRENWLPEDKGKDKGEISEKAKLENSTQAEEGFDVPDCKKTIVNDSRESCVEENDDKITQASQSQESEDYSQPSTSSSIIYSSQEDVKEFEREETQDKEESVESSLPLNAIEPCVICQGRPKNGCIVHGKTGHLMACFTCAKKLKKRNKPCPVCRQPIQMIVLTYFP
# SKKanGAS inh: S. pyogenes SKKanGAS growth inhibitors in kanamycin, primary screen, streptokinase expression inhibitor project, SKKanGAS strain, BacTiter-Glo luminescence. 6 h. inhibition, % at 7.5 µM. 300,000 tested, 1.3% active;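 active = mean replicate score, as percent of positive control median, at least 50; inconclusive = mean below 50 but one replicate at or above 50; inactive = mean and every replicate below 50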;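 also: strain carries kanamycin resistance gene driven by streptokinase promoter and grows in 40 µg/ml kanamycin; loss of luminescence reflects streptokinase promoter inhibition or plain growth inhibition; 0% = median of DMSO wells and 100% = positive control at its reference dose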
# Beta cell apopt: inhibitors of cytokine-induced beta cell apoptosis, primary screen, luminescence. INS-1E cytokine-induced death, ATP luminescence, 48 h; percent of positive-control rescue, neutral wells zero. protection from apoptosis, % (test concentration not listed). 300,000 tested, 0.8% active;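 active = Every replicate reaches about 75%, or at least half do and their mean reaches it too, limit read from the data; inconclusive = At least half of replicates reach the limit but their mean does not; inactive = Under half of replicates reach the limit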;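 also: 0% = cytokine-treated negative control wells and 100% = positive control rescue; higher means more ATP so stronger rescue from cytokine killing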
# T cruzi inh: inhibitors of intracellular T. cruzi growth, primary screen, luminescence, NIH3T3 host cells. T. cruzi beta-gal in NIH3T3, 90 h. inhibition, % (test concentration not listed). 300,000 tested, 1.4% active;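 active = mean inhibition across valid replicates above about 55%, limit read from the data; inconclusive = mean below that limit but half or more replicates reach it; inactive = mean below it, under half of replicates reach it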;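 also: signal also drops with host cell toxicity which is not excluded here; 0% = plate median of DMSO wells and 100% = zero luminescence signal; higher percent means less beta-gal luminescence so fewer parasites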
#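 System: Mouse NIH/3T3 fibroblasts infected with β-gal-expressing T. cruzi Tulahuen C4 | Quantity: NIH/3T3 cells, 5,000 per well | Reagent: 5000 reporter trypomastigotes per well | Dosing: Compound pinned at 50 nL/well, DMSO | Schedule: 3 h host attachment, then at least 90 h co-culture | Detection: GalScreen luminescence, 60 min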
# Mdm2-MdmX conf: Mdm2-MdmX complex disruptors, retested hits, confirmation, luminescence, single concentration; shares compounds with Mdm2 MdmX PPI; Mdm2-MdmX binding, luminescent assay; inhibition, % at 8 µM; 10,000 tested, 55% active; AID 489028, 2010; in the data active = inhibition above about 40%
# FLuc counter: full-length luciferase signal inhibition, confirmation, counter-screen for Mdm2/MdmX interaction inhibitor project, cell-based, single concentration, SaOS-2; inhibition, % at 8 µM; shares compounds with Mdm2 MdmX PPI; 6,200 tested, 77% active; SaOS-2 full-length luciferase counterscreen, luminescence;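 active = mean inhibition at 8 µM reaching about 37%, which flags the compound as non-specific, limit read from the data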;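 also: p53-null SaOS-2 cells with luciferase driven by a doxycycline-inducible promoter; compound on cells about two nights before reading with doxycycline added after day one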
# An asterisk follows results filed as active; ? = inconclusive; nt = not tested or not shown. Rows were chosen to be rich in hits. Some 5.7% of all compounds tested hit in one or more screens of this group.
SMILES,Calb FLC,CSC inhib,Mdm2 MdmX PPI,SKKanGAS inh,Beta cell apopt,T cruzi inh,Mdm2-MdmX conf,FLuc counter
Cc1ccc(NC(=O)c2ccc3c(SCC(=O)O)c4c(nc3c2)CCCC4)c(Br)c1,-6,6,6,-5,-5,5,nt,nt
O=C(NCCc1c[nH]c2ccccc12)C(=O)NCC1OCCN1S(=O)(=O)c1ccc(Cl)cc1 (stereo not given),4,1,51*,-3,8,-19,49*,37*
CC1CC(C)CN(CCCNC(=O)c2ccc3c(c2)N(Cc2ccccc2)C(=O)c2ccccc2S3=O)C1 (stereo not given),5,8,64*,0,7,28,41*,69*
O=C(Nc1nnc(-c2cc(Cl)ccc2Cl)o1)C1=COCCO1,30,-5,24,5,-1,-3,nt,nt
CN[C@H]1CC[C@@H](c2ccc(Cl)c(Cl)c2)c2ccccc21,15,nt,69*,5,nt,nt,16,nt
Cc1nc2scc(-c3ccccc3)c2c(=O)n1N,-11,nt,0,3,0,-1,nt,nt
COc1cccc(C(=O)N2c3cc(C)ccc3OCC2C(C)(C)C)c1 (stereo not given),-2,-2,9,9,5,16,nt,nt
O=C(CN1CCN(Cc2ccc3c(c2)OCO3)CC1)Nc1ccc2[nH]c(=O)[nH]c2c1,nt,2,23,nt,-1,nt,nt,nt
Cc1nn(CCCC(=O)NCc2ccco2)c(=O)c2nn(-c3ccccc3)c(C)c12,-1,-23,26,-3,-4,2,nt,nt
CCn1c2ccccc2c2cc(NC(=O)c3cc(OC)c(OC)c(OC)c3)ccc21,14,nt,69*,0,nt,57*,62*,119*
CCCn1c(N)c(N(CCOC)C(=O)c2cc3c(s2)CCCCC3)c(=O)[nH]c1=O,-1,-10,13,-3,-3,-17,nt,nt
N=c1n(CC(=O)c2ccc(Br)s2)c2ccccc2n1Cc1ccccc1,3,25,97*,6,26,24,62*,53*
COc1ccc(NC(=O)CSc2nc3sc(C)c(C)c3c(=O)n2Cc2ccco2)cc1,-8,nt,87*,-3,-8,52,12,nt
CCN1C(=O)c2cccc3c(S(=O)(=O)Nc4ccccc4OC)ccc1c23,4,nt,56*,-6,1,8,43*,79*
CS(=O)(=O)c1cnc(-c2cccnc2)nc1N,-9,-9,9,5,nt,-15,nt,nt
O=C(NNC(=O)C(c1ccccc1)c1ccccc1)c1ccccn1,-61,27,66*,11,70,44,66*,42*
Cc1ccc(NC2CCCN(C(=O)CCn3nccc3C)C2)cc1C (stereo not given),11,-3,8,-3,7,-8,nt,nt
Cc1cc(C)nc(N/N=C/c2cc(Br)ccc2O)n1,-3,41,75*,69*,88*,11,76*,26
COc1ccccc1N1CCN(C2CCN(C3CCC(c4ccccc4)CC3)CC2)CC1 (stereo not given),-5,46,60*,-1,-10,40,29,nt
CC1CCCCN1CCNC(=O)c1ccc2c(c1)N(Cc1cccc(Cl)c1)C(=O)c1ccccc1S2=O (stereo not given),6,13,33,-2,-2,21,nt,nt
CN1CCN(c2ccccc2NC(=O)c2cc3c(s2)-c2ccccc2OC3)CC1,-9,42,57*,2,4,35,52*,63*
CCN1CCN(CC(=O)Nc2c(OC)cccc2OC)CC1,3,-15,-7,-1,-8,9,nt,nt
CCc1nnc(NC(=O)c2nc(S(=O)(=O)Cc3cccc(C)c3)ncc2Cl)s1,14,110*,100*,2,-30,13,99*,51*
C=CCn1c(COc2ccccc2F)nnc1SCC(=O)Nc1cc2oc3ccccc3c2cc1OC,-7,27,54*,28,-1,25,33,nt
NC(N)=N/N=C/c1ccc(Cl)c(Cl)c1,2,6,49,-1,4,53,nt,nt
SMILES,Calb FLC,CSC inhib,Mdm2 MdmX PPI,SKKanGAS inh,Beta cell apopt,T cruzi inh,Mdm2-MdmX conf,FLuc counter
NS(=O)(=O)c1ccc(NC(=O)c2ccc(F)cc2F)c(NC(=O)c2ccc(F)cc2F)c1,-1,8,-1,-3,-1,-8,nt,nt
S=C(NCC1CC1)N/N=C/c1ccccc1Cl,-14,3,-12,-5,-8,-22,nt,nt
O=C(O)CC12CC3CC(C1)CC(n1ncc(NCc4ccccc4)c(Cl)c1=O)(C3)C2,1,-12,-20,7,-1,-11,nt,nt
Cc1[nH]c2ccccc2c(=O)c1C(=O)/C=C/c1ccccc1,6,61,100*,7,25,48,100*,52*
CN(C)c1cccc(C(=O)NCc2ccc3c(c2)OCO3)c1,-17,-15,-10,-4,nt,12,nt,nt
Cc1ccc2nc(N(CCCN(C)C)C(=O)c3cc(-c4cccs4)nc4ccccc34)sc2c1,7,103*,96*,18,21,33,46*,37*
COC(=O)C1=C(C)N(Cc2ccccc2)C(=NCc2ccccc2)N[C@H]1c1cccc(C(F)(F)F)c1,nt,122*,98*,nt,113*,nt,36,nt
O=C(Nc1cccnc1)c1cccc(-c2cc3ccccc3oc2=O)c1,3,-8,-2,-1,6,-5,nt,nt
COC(=O)c1sc(-c2ccccc2)cc1NC(=O)c1ccc(OC)cc1,-7,24,75*,-1,16,16,6,nt
Cc1cc(C)nc(NC(=O)CN2C(=O)c3ccccc3S2(=O)=O)n1,4,1,-5,-3,nt,-17,nt,nt
O=C(N/N=C/c1cc([N+](=O)[O-])ccc1O)c1cccc2ccccc12,39,11,62*,94*,102*,55*,68*,43*
Cc1cc(C2N=C(N)Nc3nc4ccccc4n32)c(C)n1-c1ccccc1Cl (stereo not given),38,11,24,7,-8,51,nt,nt
COc1ccccc1C(CCNCc1ccc(N(C)C)cc1)c1ccc(OC(C)C)cc1 (stereo not given),0,103*,97*,2,114*,41,58*,57*
COc1ccc(-c2c[n+](CC(=O)OC3CC(C)CCC3C(C)C)c3n2CCC3)cc1 (stereo not given),88*,-2,63*,-2,103*,49,31,57*
